Measurements from paper PMC7936662 (Thrombosis research, 2020).
Like-named read-outs stand apart in the source and are kept apart here.

Tests used:
male SD rats [1] = assay: Inferior vena cava; format: in vivo; settings: rat
male CD-1 mice [2] = assay: Mouse iron-chloride-induced arterial thrombosis model; format: in vivo
male SD rats [3] = settings: rat, cited from earlier work
male SD rats [4] = assay: Arteriovenous shunt; format: in vivo; settings: rat, 3 mg/kg infusion
thrombin generation = assay: Thrombin generation assay; format: biochemical; settings: 70% human platelet-poor plasma, mean ± SD; for Cmax: read-out: Tmax EC2x (concentration of inhibitor required to double the time at which Cmax occurs)
male SD rats [5] = settings: rat, cited from earlier work; remark: listed apart in the source
male SD rats [6] = assay: Platelet status in AV shunt model; format: in vivo; settings: rat, vehicle approximately 20%
male CD-1 mice [7] = assay: Thrombin-induced thromboembolism mouse model; format: in vivo; settings: 4.5 mg/kg IV, 30 min observation, human α-thrombin 1.75 U/g
Outline: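 Mice anaesthetised with 1:1 ketamine:xylazine. Test compound given by tail-vein injection; 30 s later human α-thrombin in PBS (1.75 U/g body weight) or PBS alone injected slowly. Mortality observed for 30 min; animals alive at 30 min scored as survivors and euthanised by cervical dislocation. Results expressed as percent survival; n = 12 per treatment group.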

[8] = tested on: thrombin-mediated platelet activation; assay: In vitro platelet activation in whole blood; format: cell-based, human; settings: mean ± SD
[9] = tested on: thrombin-mediated platelet activation; assay: In vitro platelet activation in whole blood; format: cell-based; settings: read-out: EC50 inhibition of platelet activation, Rat blood—Thrombin; 20% whole blood; mean ± SD
[10] = tested on: TF-mediated platelet activation; assay: In vitro platelet activation in whole blood; format: cell-based, human; settings: mean ± SD
[11] = tested on: thrombin-mediated platelet activation; assay: In vitro platelet activation in whole blood; format: cell-based; settings: read-out: EC50 inhibition of platelet activation, Mouse blood—Thrombin; 20% whole blood; mean ± SD

For COc1ccc(-n2nc(C(N)=O)c3c2C(=O)N(c2ccc(N4CCCCC4=O)cc2)CC3)cc1 [Apixaban, apixaban], the “inhibition of thrombus formation” value (male SD rats [1]; 3 mg/kg/infusion) is listed as 90%, the occlusion time (male CD-1 mice [2]; 6 mg/kg infusion) is listed as greater than 30 min and the “inhibition of thrombus formation, literature value” (male SD rats [3]; 3 mg/kg/infusion) is listed as ~ 80%. The “inhibition of thrombus formation” value (male SD rats [4]) was “about 90%”, the EC50 (thrombin generation; read-out: Cmax EC50) was 100 ± 100 nM and the EC50 (thrombin generation; read-out: ETP EC50) was 470 ± 10 nM. The Cmax (thrombin generation) was 70 ± 40 nM and the “inhibition of thrombus formation, literature” value (male SD rats [5]; ref 47 (Shumacher et al. 2010)) was “about 60%”.

For CC1CNc2c(cccc2S(=O)(=O)N[C@@H](CCCNC(=N)N)C(=O)N2CC[C@@H](C)C[C@@H]2C(=O)O)C1 (some centres unmarked) [Argatroban, argatroban], the “activated platelets (average over time points)” value (male SD rats [6]; 2 mg/kg IV) was less than 10%, the occlusion time (male CD-1 mice [2]; 4 mg/kg) was greater than 30 min and the “treated mice in which mortality was prevented” value (male CD-1 mice [7]) was 91%. For the same compound, the EC50 (thrombin generation; read-out: Cmax EC50) was 350 ± 140 nM, the EC50 (thrombin generation; read-out: ETP EC50) was 360 ± 162 nM and the Cmax (thrombin generation) was 454 ± 240 nM.

In the case of [H]/N=C(/N)c1ccc(NCc2nc3cc(C(=O)N(CCC(=O)O)c4ccccn4)ccc3n2C)cc1 [Dabigatran, dabigatran], the “activated platelets (average over time points)” value (male SD rats [6]; 0.1 mg/kg IV) is reported as less than 10%, the ED50 thrombus formation (male SD rats [1]; IV administration) is reported as 0.01 mg/kg and the EC50 ([8]; read-out: EC50 inhibition of platelet activation, Human blood (76%)—Thrombin, 76% whole blood) is reported as 14 ± 1 nM. For the same compound, the EC50 ([8]; read-out: EC50 inhibition of platelet activation, Human blood—Thrombin, 20% whole blood) was 35 ± 10 nM, the EC50 [9] was 27 ± 10 nM and the occlusion time (male CD-1 mice [2]; 0.2 mg/kg) was greater than 30 min. The “EC50 in AV shunt model, literature” value (male SD rats [3]) was ~ 0.04 mg/kg, the EC50 ([10]; read-out: EC50 inhibition of platelet activation, Human blood (76%)—TF, 76% whole blood) was 29 ± 3 nM and the EC50 ([10]; read-out: EC50 inhibition of platelet activation, Human blood—TF, 20% whole blood) was 23 ± 6 nM. For the same compound, the EC50 (thrombin generation; read-out: Cmax EC50) was 450 ± 450 nM, the EC50 (thrombin generation; read-out: ETP EC50) was 310 ± 240 nM and the Cmax (thrombin generation) was 240 ± 240 nM. The “ED50, value published by the manufacturer” value (male SD rats [5]; IV) was 0.033 mg/kg and the EC50 [11] was 21 ± 10 nM.

For O=C(NC[C@H]1CN(c2ccc(N3CCOCC3=O)cc2)C(=O)O1)c1ccc(Cl)s1 [Rivaroxaban, rivaroxaban], the “EC50 in AV shunt model, literature value” (male SD rats [3]) is given as 0.3 mg/kg, the EC50 (thrombin generation; read-out: Cmax EC50) is given as 100 ± 100 nM and the EC50 (thrombin generation; read-out: ETP EC50) is given as 310 ± 140 nM. It also gave a Cmax (thrombin generation) of 100 ± 30 nM.
